# Calb FLC = C. albicans growth inhibition with fluconazole, primary screen, CaCi-2 strain, Alamar Blue fluorescence | C. albicans CaCi-2 (fluconazole-resistant clinical isolate) + fluconazole, 48 h | growth inhibition, % (test concentration not listed) | 300,000 tested, 0.57% active | AID 1979, 2009;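 active = growth inhibition above about 58% in most replicates, limit read from the data, passing the limit was not always enough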;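 note: all wells also contain fluconazole at 8 µg/ml as a sub-toxic cotreatment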
# FXN GAA850 act = FXN promoter activators, primary screen, cell-based, luciferase luminescence, HEK293 lucGAA850. HEK293 lucGAA850 FXN promoter luciferase reporter, 24 h; percent of 10 µM SAHA response. 360,000 tested, 0.56% active. AID 540364, 2011. activation, % at 6 µM;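 active = activation above the average of all compounds screened plus 3 SD, cutoff fixed separately per campaign, cut at about 7.5% in these data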
# proCasp3 act = activators of human procaspase-3 D3A mutant, primary screen, biochemical, absorbance, PC-3 D3A mutant, single concentration. 330,000 tested, 0.11% active. recombinant procaspase-3 D3A, Ac-DEVD-pNA absorbance 405 nm. activation, % at 8.5 µM;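 active = activation above the mean of all tested compounds plus 3 SD, cut at about 21% in these data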
# Target sequence (P42574 whole entry D9A/D28A/D175A): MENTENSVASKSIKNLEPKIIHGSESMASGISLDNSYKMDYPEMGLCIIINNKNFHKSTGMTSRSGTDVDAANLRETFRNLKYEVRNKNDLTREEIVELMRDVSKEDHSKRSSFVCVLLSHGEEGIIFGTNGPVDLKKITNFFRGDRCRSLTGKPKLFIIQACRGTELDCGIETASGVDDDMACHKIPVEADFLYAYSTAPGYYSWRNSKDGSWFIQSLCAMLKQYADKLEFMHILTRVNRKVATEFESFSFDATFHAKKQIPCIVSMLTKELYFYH
#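 Test system: Procaspase-3 D3A mutant, all three cleavage aspartates alanine | Dosing: Single dose, 8.5 µM nominal compound, 0.8% DMSO | Schedule: 1 h preincubation, 2 h reaction | Technique: 405 nm absorbance of p-nitroaniline, reads at 0 and 120 min | Repeats: One well per compound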
# Neddylation inh = inhibitors of cullin neddylation, primary screen, biochemical, TR-FRET, uHTS, NAE and Ubc12 | NEDD8-conjugating enzyme Ubc12 (Homo sapiens) + NEDD8-activating enzyme E1 regulatory … | inhibition, % at 25 µM | 360,000 tested, 0.58% active | AID 651699, 2012; in the data active = inhibition above about 36%
# HIF activator = HIF pathway transcriptional activators, primary screen, cell-based, U2OS HRE-luciferase, luminescence; 300,000 tested, 0.32% active; U2OS HRE-luciferase reporter; normalized: DMSO 0%, desferrioxamine 100%; activation, % at 7.5 µM (by protocol);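 active = mean activation of at least 10% of the iron chelator positive control signal, with at least half of replicates also reaching 10%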
# procasp7 counter = procaspase-7 activators, primary screen, counter-screen for procaspase-3 activator project, biochemical, absorbance, HTS, human; AID 463210, 2010; activation, % at 8.5 µM; 330,000 tested, 0.093% active; recombinant procaspase-7, Ac-DEVD-pNA absorbance 405 nm; D23A/D198A/D206A triple mutant, cannot self-cleave; scale: DMSO 0, 5 µM enzyme 100; Caspase-7 (Homo sapiens), P55210;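 active = percent activation above the screen-wide mean plus 3 SD, cut at about 25% in these data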
# Target sequence (P55210 whole entry D23A/D198A/D206A): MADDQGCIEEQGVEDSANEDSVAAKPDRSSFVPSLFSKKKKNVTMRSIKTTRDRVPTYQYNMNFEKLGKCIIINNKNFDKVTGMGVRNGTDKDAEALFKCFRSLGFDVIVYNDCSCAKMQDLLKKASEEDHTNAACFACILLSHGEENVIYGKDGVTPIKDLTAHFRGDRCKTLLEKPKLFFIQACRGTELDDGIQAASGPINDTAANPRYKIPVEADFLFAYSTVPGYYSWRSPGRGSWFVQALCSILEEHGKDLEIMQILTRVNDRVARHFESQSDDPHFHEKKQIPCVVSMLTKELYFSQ
#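 buffer or medium = Zinc-free HEPES/NaCl buffer, pH 7.4 | material = Procaspase-7 triple mutant (PC-7 D3A) | input = 2 µM procaspase-7 mutant as dispensed | signal = Epi-absorbance of released pNA at 405 nm, two timepoints | timing = 1 h preincubation, 2 h reaction | replicates = singlicate compound testing | evaluation = % activation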
# Neddyl inh conf = blockade of NEDD8 conjugation to cullin – biochemical, TR-FRET, single concentration, confirmation. TR-FRET cullin neddylation biochemical assay. shares compounds with Neddylation inh. calls only at 25 µM. 1,800 tested, 13% active. AID 652217, 2013; in the data active = inhibition above about 40%;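 note: neddylation substrate is the cullin 1 ring ligase complex with SKP2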
# Hits are given with their value; . = inactive; / = no result shown; + = active, no number; ! = not confirmed by another sample. An excerpt weighted towards active compounds, which were near 1.9% of everything screened.
SMILES,Calb FLC,FXN GAA850 act,proCasp3 act,Neddylation inh,HIF activator,procasp7 counter,Neddyl inh conf
CCCCNC(=O)[C@@H]1CSC2c3ccc(OC)c(OC)c3C(=O)N21 (stereo partly drawn),.,.,.,42,.,.,.
CC1CCCCC1NC(=O)c1c(O)nc2ccccn2c1=O (stereo not drawn),.,.,.,40,.,.,.
Nc1nc2n(n1)C(c1cccc(Br)c1)CC(c1ccc(F)cc1)N2 (stereo not drawn),.,.,.,39.2,.,.,.
COc1ccc(/C=N/NC(=O)c2ccc(N(C)S(=O)(=O)c3ccccc3)cc2)c(OC)c1,.,.,.,43,.,.,.
Cn1cc(C[C@H](NC(=O)OC(C)(C)C)C(=O)N[C@@H](CO)Cc2ccccc2)c2ccccc21,.,.,.,.,.,.,/
O=[N+]([O-])c1ccc(S(=O)(=O)Nc2nc3ccccc3nc2Nc2ccccc2)cc1,105.5,.,.,.,.,.,/
Cc1ccc2c(c1)COc1c3ccc(C(=O)NCC4CC4)cc3nn1-2,.,.,.,47,.,.,+
O=C1[C@H](Cc2ccccc2)NCC=CC[C@@H](c2ccc(Cl)cc2)N1Cc1ccccc1,/,.,/,.,/,/,/
Cc1[nH]c2ccccc2c1C(=O)C(C)OC(=O)c1ccccc1NCCO (stereo not drawn),.,.,.,54.4,.,.,/
CCCCC(=O)NC(c1ccc(C(C)C)cc1)c1ccc2cccnc2c1O (stereo not drawn),.,.,.,.,103.1,.,/
O=C(NC(=S)Nc1ccc(NC(=O)c2cccs2)cc1)c1cc2ccccc2o1,.,.,.,.,.,.,/
CC(=O)Nc1cccc(N/C=C(\C=O)c2nc3ccccc3o2)c1,.,.,.,55,.,.,.
CCCCCc1nnc(N)s1,.,.,.,.,.,.,/
C=CCOc1ccccc1CNc1ccc2[nH]c(=O)[nH]c2c1,.,.,.,48,.,.,.
O=C(CN1CCN(S(=O)(=O)c2ccc(Cl)s2)CC1)N1CCOCC1,.,.,.,.,.,.,/
O=[N+]([O-])c1ccc(O)c(/C=N/Nc2ccc(Cl)nn2)c1,117,.,.,.,64,.,/
O=C(NC1CCCCC1)N(CCO)Cc1cc2cc3c(cc2[nH]c1=O)OCCO3,.,.,.,44.3,.,.,.
CC(C(=O)NC1CCCC1)N1C(=O)c2cccc3cccc1c23 (stereo not drawn),.,.,.,38,.,.,.
COc1cc2c(cc1OC)C(C1C(=O)CC(C)(C)CC1=O)N(C(=O)CCl)CC2 (stereo not drawn),.,.,.,41,.,.,.
CCN1CCN(C(=O)c2ccc3nc(-c4ccccc4)c(-c4ccccc4)nc3c2)CC1,.,.,.,60,.,.,+
COc1ccc2cc(C(=O)C3CCCN(Cc4cnc(N5CCOCC5)s4)C3)ccc2c1 (stereo not drawn),.,.,.,42,.,.,.
COc1cccc(NC(=S)N2CCN(C)CC2)c1,.,.,.,.,.,.,/
COc1ccc2c(c1)-c1nc(NC(=O)c3ccco3)sc1CC2,.,.,.,.,9.9,.,/
COc1cnn(-c2ccc(Br)cc2)c(=O)c1SCc1ccccc1,.,.,.,.,.,.,/
CCc1nc2c(OCc3ccc(C#N)cc3)cccn2c1N(C)C(=O)C(C)C,/,.,/,.,/,/,/
SMILES,Calb FLC,FXN GAA850 act,proCasp3 act,Neddylation inh,HIF activator,procasp7 counter,Neddyl inh conf
COc1ccc2[nH]c(C(=O)O)c(NS(=O)(=O)c3ccc(OC)c(OC)c3)c2c1,.,.,.,44,.,.,+
COc1ccccc1NC(=O)Cn1cnc2c(cnn2-c2ccccc2)c1=O,91.4,.,.,.,.,.,/
COc1ccc2cc(C(=O)C3CCCN(C(=O)c4cnn(C(C)C)c4)C3)ccc2c1 (stereo not drawn),.,.,.,/,.,.,/
CN(N=Cc1ccccc1)C(=S)Nc1ccccc1,/,.,/,.,/,/,/
CC(C)(C)c1ccc(NC(=O)C2CCCN(c3cnccn3)C2)cc1 (stereo not drawn),.,.,.,41,.,.,.
OC(CNCCC1C=Nc2ccccc21)Cn1c2ccc(Cl)cc2c2cc(Cl)ccc21 (stereo not drawn),99,.,.,.,.,.,/
Cc1ccc2[nH]c(=O)c(C3=NN(C(=O)CCC(=O)O)C(c4cccs4)C3)c(-c3ccccc3)c2c1 (stereo not drawn),.,.,.,43,.,.,.
COc1ccc2oc(C(=O)OC(C)C(=O)N(C)c3ccccc3)c(C)c2c1 (stereo not drawn),.,.,.,56.1,.,.,/
CNc1cncc(-c2ccccc2NC(C)=O)n1,/,.,/,41.6,/,/,.
CC[C@]12c3[nH]c4ccc(Cl)cc4c3CCN1C(=O)[C@@H](CC(=O)NCC13CC4CC(CC(C4)C1)C3)C[C@@H]2C(=O)N1CCN(C(=O)c2ccco2)CC1,/,.,.,.,/,.,/
COc1ccccc1-c1csc(C(O)(c2ccccc2)C(F)(F)F)n1 (stereo not drawn),/,.,/,.,/,/,/
CCOC(=O)Cc1c(-c2cccc(Cl)c2)nc2c3ccccc3ccn12,/,/,/,.,/,/,/
Cc1cccc(N/C=C/c2onc(C)c2[N+](=O)[O-])c1,.,.,.,.,.,.,/
CC(C)Cn1c([N+](=O)[O-])nc2c1c(=O)[nH]c(=O)n2C,.,.,.,.,.,.,/
CCCN1C=CC(=CC=C(C#N)C#N)C=C1,.,.,.,.,.,.,/
CC(=O)OCC(=O)C1(O)CCC2C3CCC4=CC(=O)CCC4(C)C3(F)C(O)CC21C (stereo not drawn),/,.,/,.,/,/,/
CC(=O)c1sc(-c2ccc(F)cc2)cc1NS(=O)(=O)c1ccccc1,.,.,.,40.8,.,.,.
CCOC(=O)C1CCCN(C(=O)c2ccc3oc(CCc4ccccc4)nc3c2)C1 (stereo not drawn),.,.,.,.,62.5,.,/
NCCNC(=O)c1c(NC(=O)c2ccccc2)sc2c1CCCC2,.,.,.,46,.,.,.
COc1ccc(S(=O)(=O)N(C)C[C@@H]2OCc3cn(nn3)CCCC(=O)N([C@@H](C)CO)C[C@H]2C)cc1,/,.,/,.,/,/,/
O=C(Nc1ccc2ncccc2c1)c1cccc(Br)c1,.,.,.,.,.,.,/
COc1ccc(C(CC(=O)N2CCCCC2)c2c(OC)cc(OC)c3ccc(=O)oc23)cc1 (stereo not drawn),.,.,.,47,.,.,+

# Compound activity as filed in PubChem BioAssay.
